Screening results from PubChem BioAssay.
STAT1 act – STAT1 signaling activation | 200,000 tested, 2.6% active | activation (% of control), % at 5.5 µM | NIH 3T3 STAT1-luciferase reporter, IFN-gamma, luminescence; 100% = IFN-gamma alone, no compound;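 active means activation above the screen-wide mean activation plus 3 SD, cut at about 130% in these data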;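 further: raw ratio to IFN-gamma control signal so 100% means no change and 0% no light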
NF-kB neuron act – compounds increasing NF-kB expression in human neuronal cells; NF-kB reporter expression; stronger effect = higher value; fold change at 12.5 µM; 190,000 tested, 1.6% active; AID 1239; in the data active means fold change above about 3.3
STAT1 blocker – inhibitors of IFN-gamma induced STAT1 signaling | NIH 3T3 STAT1-luciferase reporter, luminescence | AID 920 | 200,000 tested, 0.35% active | inhibition, % at 5.5 µM;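 active means inhibition above a set limit, the mean inhibition across all tested compounds plus 3 SD, cut at about 34% in these data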;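 further: 0% = IFN-gamma with DMSO and 100% = IFN-gamma with 300 µM nifuroxazide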
APP 5'UTR act – APP 5'UTR luciferase reporter activation; 190,000 tested, 1% active; activation, % at 2 µM; SH-SY5Y APP 5'UTR luciferase reporter, luminescence; zero percent = DMSO vehicle wells; AID 1276;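 active means activation above a set limit, based on mean plus 3 SD of controls, cut at about 140% in these data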
STAT3 inh – STAT3 signaling inhibition; inhibition, % at 5.5 µM; 190,000 tested, 0.89% active; AID 862; U3A cells, IL-6 STAT3-luciferase reporter, luminescence; host cell line lacks STAT1;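 active means inhibition above the mean inhibition across all screened compounds plus 3 SD, cut at about 44% in these data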;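 further: 0% = DMSO only wells and 100% = 100 µM nifuroxazide control wells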
STAT3 act – increases IL-6 driven STAT3 reporter signal. U3A cells, IL-6 STAT3-luciferase reporter, luminescence; 100% = signal with IL-6 EC80 alone. activation (% of control), % at 5.6 µM. 190,000 tested, 0.91% active. AID 871;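 active means activation above the screen-wide mean of compound activation plus 3 SD, cut at about 130% in these data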;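 further: 0% = background luminescence of wells with medium and substrate only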
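Material: STAT1-lacking human U3A cells, STAT3 luciferase reporter | Benchmarks: IL-6-only wells as 100% reference | Probe or stimulus: IL-6 (33 ng/mL) | Timing: Compound 1 h, then IL-6 6 h at 37 °C | Detection: Luminescence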
STAT1 act conf – STAT1 activation, confirmation assay | shares compounds with STAT1 act | NIH 3T3 STAT1-luciferase reporter, IFN-gamma potentiation, luminescence; 100% = IFN-gamma EC80 alone, no compound | activation (% of control), % at 5.7 µM | 1,200 tested, 97% active | AID 1262;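 active means activation above a set limit carried over from the earlier primary STAT1 screen, cut at about 140% in these data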;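 further: simple ratio to median IFN-gamma plus DMSO wells so 0% means no light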
NFkB act – counter-screen for STAT1 activators: NF-kappaB activation. AID 1306. activation (% of control), % at 5.7 µM. 1,200 tested, 43% active. HEK293T NF-kB luciferase reporter, TNF-alpha stimulated, luminescence; 100% = TNF-alpha with vehicle only. shares compounds with STAT1 act;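 active means activation above the mean of solvent-only control wells plus 3 SD, set per campaign, cut at about 130% in these data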;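 further: TNF-alpha given at a submaximal dose yielding about 80% of full reporter signal; values are well signal over median control so 100% means no change and 0% no light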
STAT3 act STAT1c – human STAT3 activation in STAT1 activator counter-screen. 1,200 tested, 46% active. AID 1316. U3A cells STAT3-luciferase reporter, IL-6, luminescence; cells lack STAT1; 100 = IL-6 alone, no compound effect. activation (% of control), % at 5.7 µM. shares compounds with STAT1 act;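 active means activation above the solvent-only control well mean plus 3 SD, set per plate batch, cut at about 110% in these data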;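 further: 0% = no luminescence and 100% = median IL-6 plus DMSO wells; higher means more STAT3 reporter activation so hits are non-selective activators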
The depositor's hits bear a star; · = no result shown. Only some compounds are listed: those with a hit (about 4.9% of all), similar ones and a draw of the others.

SMILES	STAT1 act	NF-kB neuron act	STAT1 blocker	APP 5'UTR act	STAT3 inh	STAT3 act	STAT1 act conf	NFkB act	STAT3 act STAT1c
COc1cc(SC)ccc1C(=O)Nc1ccc2c(c1)OCO2	153*	7.6*	-57	170*	9	93	250*	136*	106
C=CC(=O)NC(C)(C)CCN1CCOCC1	95	0.95	5	11	6	96	·	·	·
CN(C)c1ccc(C(=O)OCC(=O)c2cccs2)cc1	172*	5.2*	-79	103	37	70	215*	123	104
O=C(O)c1ccc(N/N=C/c2ccc(-c3ccccc3)cc2)cc1	220*	10*	-135	186*	16	92	321*	162*	106
COc1cccc(C(=O)N2CCC(N3CC(C)OC(C)C3)CC2)c1 (stereo not drawn)	106	1.2	-7	16	19	87	·	·	·
CCn1c(N2CCN(CC(=O)c3c(C)n(C)c4ccccc34)CC2)nc2c1c(=O)[nH]c(=O)n2C	97	0.68	3	-5	12	93	·	·	·
CN(C(=O)Nc1cnc2ccccc2c1)c1ccccc1	114	1.8	-15	45	-6	108	·	·	·
COc1ccc2c(c1OC)C(=O)OC2Nc1nc(-c2ccc(-c3ccccc3)cc2)cs1 (stereo not drawn)	181*	11*	-91	179*	-7	104	232*	135*	98
COc1cccc(C(=O)/C=C/Nc2ccc(S(=O)(=O)Nc3cccc(C(C)=O)c3)cc2)c1	86	0.57	15	-2	22	84	·	·	·
O=C(COc1ccc(Cl)cc1)Nc1ccc2c(c1)CCC2	89	1.2	12	29	6	97	·	·	·
O=C(Nc1ccc(N2CCCC2)c(Cl)c1)c1ccc([N+](=O)[O-])o1	159*	4.3*	-67	-78	10	96	98	133*	103
O=C(NC(=S)NCc1ccccc1)c1ccccc1[N+](=O)[O-]	91	1.1	10	-7	25	83	·	·	·
Fc1ccc2nc(Nc3nc4cc5c(cc4s3)OCCO5)sc2c1	166*	1.6	-74	102	4	97	194*	125	105
CN1CCN(c2ccc(NC(=O)CSc3ccccc3)cc2F)CC1	158*	1.1	-63	175*	-1	106	183*	126	128*
CC(C)=CC(=O)Nc1ccc(Br)cc1	154*	5.6*	-59	123	14	91	172*	141*	109
COc1ccc(Nc2oc(-c3cccs3)nc2C#N)cc1	151*	2.4	-56	72	8	95	160*	120	94
O=C(O)c1ccc(N=NN2CCCCCC2)cc1	157*	1.8	-64	84	-9	105	166*	116	120*
Clc1ccc(-n2ncc3c(NCC4CCCO4)ncnc32)cc1 (stereo not drawn)	163*	3.4*	-66	156*	18	85	254*	133	110
CC(C)CCNC(=O)Cc1ccc(Nc2nc(=S)[nH]c3ccccc23)cc1	107	1.1	-9	-17	2	100	·	·	·
c1ccc2nc3c(nc2c1)[nH]c1ccccc13	160*	5.9*	-66	257*	-12	116	202*	132	126*
O/N=C/c1ccc(OCc2ccccc2F)c(Cl)c1	156*	1.2	-61	135	12	91	202*	130	127*
COc1ccc(/C=C/C2=NN(Cc3ccccc3)C(=O)CC2)cc1	96	1.3	5	-10	6	97	·	·	·
Cc1ccccc1Nc1nnc(SCC(=O)Nc2ccccc2[N+](=O)[O-])s1	107	0.81	-8	13	-26	126	·	·	·
COC(=O)c1[nH]c2ccccc2c1NC(=O)CN1CCCCCC1	93	0.56	7	2	-1	104	·	·	·
COc1cc(SC)ccc1C(=O)Nc1ccc(C)cc1C	153*	4*	-60	116	-2	104	189*	131	106
SMILES	STAT1 act	NF-kB neuron act	STAT1 blocker	APP 5'UTR act	STAT3 inh	STAT3 act	STAT1 act conf	NFkB act	STAT3 act STAT1c
CCCCn1cnc2sc(-c3ccccc3)cc2c1=O	162*	5.9*	-69	0	-13	114	218*	150*	111*
Cc1cc(C(=O)CN2C(=O)NC3(CCCCC3C)C2=O)c(C)n1Cc1cccs1 (stereo not drawn)	155*	1.4	-61	77	-20	114	175*	133	125*
COc1ccc(-c2noc(Cc3cccs3)n2)cc1	162*	3.9*	-69	96	17	95	181*	138*	104
O=C(N=Nc1c(O)n(Cc2ccccc2)c2ccccc12)c1ccc(O)cc1	161*	2.5	-68	153*	-8	109	217*	111	118*
Oc1c(C=Nc2ccccc2)sc(=S)n1Cc1ccccc1	104	1.3	-4	4	2	104	·	·	·
COc1ccc(CCNC(=O)CC(c2ccccc2)c2cccc(C)c2O)cc1OC (stereo not drawn)	87	·	14	-2	3	103	·	·	·
c1csc(C2=NNC(=NC3CCCCC3)SC2)c1	155*	2.5	-58	137*	1	107	168*	119	109
Cc1ccc(C2=NN(CCC(=O)NCc3ccc4c(c3)OCO4)C(=O)CC2)cc1	105	0.9	-5	-12	-11	107	·	·	·
COc1ccc(N/C=C\C(=O)c2ccc3c(c2)OCO3)cc1OC	156*	3.1	-63	6	-5	105	171*	132	104
COc1ccc(OCc2ccc(C(=O)NN)cc2)cc1	103	1.4	-3	-10	-8	106	·	·	·
Cc1ccc(/C=N/c2sc3c(c2C#N)CCC3)o1	167*	0.97	-73	-1	17	88	188*	135*	105
COc1cc(CNCCc2ccccc2)cc(Cl)c1OCc1ccccc1	101	0.85	-2	-7	10	97	·	·	·
CCCCC(=O)NS(=O)(=O)c1ccc(N=NN2CCOCC2)cc1	92	1.8	9	-3	0	99	·	·	·
O=C(Nc1ccc(N2CCCC2)cc1)c1ccc(Br)o1	166*	2.9	-72	57	19	87	217*	134*	103
CC(C)=CC(=O)Nc1nc2ccc([N+](=O)[O-])cc2s1	181*	2.2	-91	36	7	100	180*	126	107
CCOc1ccc2c(c1)c(N=O)c(O)n2C	99	1.2	1	-15	-4	102	·	·	·
O=C(NCCSc1ccccc1)c1ccc(Br)cc1	157*	10*	-64	180*	3	98	205*	116	111*
